Five compounds from ChEMBL document CHEMBL3784993, “Synthesis and anticancer activity of some 5-fluoro-2'-deoxyuridine phosphoramidates” (Bioorg Med Chem, 2016) can be followed below.

Test [1] relates to HepG2. Put plainly: Selectivity index, ratio of IC50 for HDF cells to IC50 for human HepG2 cells. The test is classed as functional. Summed up:
(§1)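 SI is calculated as the IC50 in normal human dermal fibroblasts (HDF) divided by the IC50 in the respective cancer line. Both values come from 72 h SRB assays. SD is from three independent experiments.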

The test system of test [2] is MCF7. The test is described as follows: Potency index, ratio of IC50 for 5-fluoro-2'-deoxyuridine to IC50 for test compound for cytotoxicity against human MCF7cells after 72 hrs by SRB assay. The test is classed as functional. On the technique in general: The SRB assay estimates cell density from bound dye.
For test [3], the system named is HepG2. The test is described as follows: Cytotoxicity against human HepG2 cells after 72 hrs by SRB assay. The test is classed as functional, cell-based. The following applies: HepG2, 72 h.
Test [4] can be described thus: Selectivity index, ratio of IC50 for HDF cells to IC50 for human KB cells. The test is classed as functional. In a few lines: as §1
Test [5] deals with HeLa. Put plainly: Selectivity index, ratio of IC50 for HDF cells to IC50 for human HeLa cells. Format: functional. Summed up:
as §1

In a further test the test system is KB. Put plainly: Cytotoxicity against human KB cells after 72 hrs by SRB assay. The test is classed as functional, cell-based. In a few lines:
(§2)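 SRB protein-stain assay. Cells were seeded at about 10,000 per well and grown 24 h to a partial monolayer. They were then exposed for 72 h at 37 °C (5% CO2, 90% RH) to six concentrations: 0.1, 0.2, 1, 2, 10 and 20 µM. Final DMSO was ≤0.1%. Cells were TCA-fixed and stained with 0.4% SRB, and OD was read at 490 nm. Survival was expressed versus untreated cells. Cytarabine served as internal standard, with three experiments.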

For test [6], the system named is 143B. The test is described as follows: Selectivity index, ratio of IC50 for HDF cells to IC50 for human 143B cells. The test is classed as functional. In a few lines:
as §1

Test [7] concerns 143B. Put plainly: Cytotoxicity against human thymidine kinase deficient 143B cells after 72 hrs by SRB assay. The test is classed as functional, cell-based. In a few lines: as §2
Test [8] is described as follows: Cytotoxicity against HDF cells after 72 hrs by SRB assay. Format: cell-based. The following applies: Homo sapiens.
For test [9], the system named is MCF7. Put plainly: Selectivity index, ratio of IC50 for HDF cells to IC50 for human MCF7 cells. Format: functional. Summed up: as §1
The test system of test [10] is HeLa. The test is described as follows: Cytotoxicity against human HeLa cells after 72 hrs by SRB assay. Format: functional, cell-based. In a few lines:
as §2

In test [11] the test system is MCF7. Put plainly: Cytotoxicity against human MCF7cells after 72 hrs by SRB assay. The test is classed as functional, cell-based. Particulars: MCF7, 72 h.
Test [12] concerns 143B. Put plainly: Cytotoxicity against human 143B cells after 72 hrs by SRB assay. Format: functional, cell-based. In a few lines:
as §2

Test [13] relates to HeLa. Put plainly: Cytotoxicity against human HeLa cells after 72 hrs in presence of human recombinant cytochrome P450 isoform mixture by SRB assay. The test is classed as functional, cell-based.

One may read the IC50 as the concentration that inhibits the measured activity by half. `CCNP(=O)(OC[C@H]1O[C@@H](n2cc(F)c(=O)[nH]c2=O)C[C@@H]1OC(=O)OC(C)(C)C)Oc1ccc(Cl)cc1` (some centres not stated): the “Ratio IC50” value amounted to 1.41 in the test with HepG2 [1]; 9 in the test with MCF7 [2]; 1.79 in test [4]; 2.26 in the test with HeLa [5]; 1.37 in the test with 143B [6]; 4.24 in the test with MCF7 [9]. Also, the IC50 amounted to 4.26 µM in the test with HepG2 [3]; 3.37 µM in the test with KB; 9.11 µM in the test with 143B [7]; 6.02 µM in [8]; 2.66 µM in the test with HeLa [10]; 1.42 µM with MCF7 [11]. Also, it took 4.4 µM to reach half-maximal inhibition in the test with 143B [12] (IC50).

Take `CCCCNP(=O)(OC[C@H]1O[C@@H](n2cc(F)c(=O)[nH]c2=O)C[C@@H]1OC(=O)OC(C)(C)C)Oc1ccc(Cl)cc1` (some centres not stated): the half-inhibitory concentration (IC50) is 64.2 µM in the test on HepG2 [3]; 66.4 µM with KB; 87 µM in [8]; 71.4 µM with HeLa [13]; 76 µM in the test on HeLa [10]; 80.1 µM in the test on MCF7 [11].

Take `CCCNP(=O)(OC[C@H]1O[C@@H](n2cc(F)c(=O)[nH]c2=O)C[C@@H]1OC(=O)OC(C)(C)C)Oc1ccc(Cl)cc1` (some centres not stated): the half-inhibitory concentration (IC50) was 26 µM in the test on HepG2 [3]; 27.2 µM in the test on KB; 61.1 µM in test [8]; 45.2 µM in the test on HeLa [13]; 49.3 µM in the test with HeLa [10]; 20.8 µM with MCF7 [11].

Turning to `CC(C)(C)OC(=O)O[C@H]1C[C@H](n2cc(F)c(=O)[nH]c2=O)O[C@@H]1COP(=O)(NCCCN=[N+]=[N-])Oc1ccc(Cl)cc1` (some centres not stated), the IC50 in the test with HepG2 [3] was determined as 46.9 µM; with KB, 54.9 µM; in test [8], 57.2 µM; with HeLa [13], 24.1 µM; in the test on HeLa [10], 52.5 µM; in the test with MCF7 [11], 58.5 µM.

Consider `CC(C)(C)OC(=O)O[C@H]1C[C@H](n2cc(F)c(=O)[nH]c2=O)O[C@@H]1COP(=O)(NCCCCN=[N+]=[N-])Oc1ccc(Cl)cc1` (some centres not stated), for which the IC50 was 58.9 µM with HepG2 [3]; 35.6 µM with KB; 48.3 µM in test [8]; 17.7 µM in the test on HeLa [13]; 36 µM in the test with HeLa [10]; 35.4 µM in the test on MCF7 [11].
